Measurements taken from ChEMBL document CHEMBL5325455, “Daphnanes diterpenes from the latex of Hura crepitans L. and their PKCζ-dependent anti-proliferative activity on colorectal cancer cells” (Bioorg Med Chem, 2023).
Active and inactive are the calls of the source. The calls are words filed in the database; no cut-off is given here.

What was measured:
[1] = molecular target: T1, Protein kinase C zeta type (Homo sapiens) (UniProt Q05513); assay: Activation of PKCzeta in human Caco-2 cells assessed as increase in phosphorylation at Thr410 residue at 1 ug/ml measured after 48 hrs by Western blot analysis; format: cell-based; conditions: filed as activator, dose 1.0 µg/ml
T1 sequence (whole entry): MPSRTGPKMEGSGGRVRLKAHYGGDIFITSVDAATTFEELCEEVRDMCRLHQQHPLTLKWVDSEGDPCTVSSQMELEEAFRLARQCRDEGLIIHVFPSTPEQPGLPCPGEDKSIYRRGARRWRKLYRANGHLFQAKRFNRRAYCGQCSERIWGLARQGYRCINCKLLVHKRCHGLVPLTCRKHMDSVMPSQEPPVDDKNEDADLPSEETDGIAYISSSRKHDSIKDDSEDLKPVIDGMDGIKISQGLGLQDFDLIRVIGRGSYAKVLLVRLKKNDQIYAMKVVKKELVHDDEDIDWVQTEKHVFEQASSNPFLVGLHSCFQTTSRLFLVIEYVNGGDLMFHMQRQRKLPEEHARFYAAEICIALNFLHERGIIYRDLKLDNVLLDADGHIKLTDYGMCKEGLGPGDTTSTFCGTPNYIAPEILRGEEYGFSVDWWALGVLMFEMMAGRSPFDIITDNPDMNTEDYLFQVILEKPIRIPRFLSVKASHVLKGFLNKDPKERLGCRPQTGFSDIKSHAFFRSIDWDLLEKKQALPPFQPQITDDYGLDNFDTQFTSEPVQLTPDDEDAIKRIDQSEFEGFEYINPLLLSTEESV
Summary of the method: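 Caco-2 cells (0.25 × 10^6/well) were pretreated or not with 2.5 µM CRT0066854 for 30 min, then treated at 1 µg/mL for 48 h. Lysis buffer was pH 7.4 Tris/NaCl/0.1% Triton/EDTA with protease and phosphatase inhibitors. 30 µg protein was run on 4–15% SDS-PAGE, blotted and probed overnight at 4°C for pThr410-PKCζ and total PKCζ, with HRP/ECL detection.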

[2] = molecular target: Protein kinase C delta type (Homo sapiens) (UniProt Q05655); assay: Inhibition of PKCdelta in human Caco-2 cells assessed as reduction in protein phosphorylation at Ser664 residue at 1 ug/ml incubated for 48 hrs by Western blot analysis; format: cell-based; conditions: dose 1.0 µg/ml
Caco-2 = assay: Cytostatic activity against human Caco-2 cells assessed as inhibition of cell growth at 1 ug/ml incubated for 48 hrs by MTS assay relative to control; format: functional
Summary of the method: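 Caco-2 cells were seeded at 40 000/well 48 h before dosing. Compound was diluted from a 10 mg/mL DMSO stock into medium (0.125, 0.5 or 1 µg/mL final; DMSO ≤0.01%) and added in triplicate for 48 h. Viability was read by MTS absorbance at 490 nm and expressed relative to the DMSO control.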

Chain of Protein kinase C delta type (Homo sapiens) (Q05655 whole entry, looked up): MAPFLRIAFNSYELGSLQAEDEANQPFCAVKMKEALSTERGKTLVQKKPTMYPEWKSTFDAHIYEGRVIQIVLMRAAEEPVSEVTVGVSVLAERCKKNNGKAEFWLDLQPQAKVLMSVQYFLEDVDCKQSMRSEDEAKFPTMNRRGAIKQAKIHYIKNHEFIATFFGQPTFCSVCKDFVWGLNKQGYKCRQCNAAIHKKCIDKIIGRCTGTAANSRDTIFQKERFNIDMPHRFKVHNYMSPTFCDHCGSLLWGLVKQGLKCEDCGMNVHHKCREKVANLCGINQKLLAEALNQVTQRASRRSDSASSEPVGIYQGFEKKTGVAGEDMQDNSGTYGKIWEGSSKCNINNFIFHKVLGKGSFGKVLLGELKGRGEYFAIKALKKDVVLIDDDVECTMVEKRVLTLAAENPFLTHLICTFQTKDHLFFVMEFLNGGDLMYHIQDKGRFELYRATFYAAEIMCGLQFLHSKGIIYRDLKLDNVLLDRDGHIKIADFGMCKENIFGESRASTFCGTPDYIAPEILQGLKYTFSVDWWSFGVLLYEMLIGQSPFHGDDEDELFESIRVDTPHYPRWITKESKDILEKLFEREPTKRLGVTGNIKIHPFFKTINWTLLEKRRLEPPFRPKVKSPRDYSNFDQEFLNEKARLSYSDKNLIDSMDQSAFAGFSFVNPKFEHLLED

| Structure (SMILES) | Activity [1] | inhibition [2] | inhibition at 1 µg/mL (Caco-2) [%] |
| --- | --- | --- | --- |
| C=C(C)[C@]12C[C@@H](C)[C@@]34O[C@](/C=C/C=C/CCCCCCCCC)(O[C@@H]1[C@@H]3[C@@H]1O[C@]1(CO)[C@@H](O)[C@]1(O)C(=O)C(C)=C[C@H]14)O2 | Active | Active |  |
| C=C(C)[C@]12C[C@@H](C)[C@@]34O[C@](/C=C/[C@@H]5O[C@H]5CCCCCCCCC)(O[C@@H]1[C@@H]3[C@@H]1O[C@]1(CO)[C@@H](O)[C@]1(O)C(=O)C(C)=C[C@H]14)O2 |  |  | 30 |
